TLR4 MyD88 comp: inhibitors of human TLR4-MyD88 binding | AID 861 | inhibition, % at 8.4 µM | HeLa CL3-4 TLR4/MyD88 BLA complementation, FRET ratio | 200,000 compounds, 0.18% hits | O00206+Q99836; in the data active = inhibition above about 25%;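 note: 0% = vehicle and 100% = reference inhibitor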
NOD2 RIPK2 PPI: blocks binding of human NOD2 to RIPK2 | O43353 | AID 624267 | 360,000 compounds, 0.38% hits | CHO BLA complementation NOD2-RIPK2, CCF4 ratio | inhibition, % at 4.98 µM; in the data active = inhibition above about 21%;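 note: 0% = vehicle only and 100% = reference blocker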
NTR1 agonist: NTR1 (human) agonism. NTR1-U2OS beta-arrestin-GFP spot imaging, agonist mode. activation, % at 20 µM. 330,000 compounds, 0.17% hits;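 active = activation at or above 40% of the spot to cytoplasm intensity ratio, with at least 20 cells analyzed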;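 note: 0% = DMSO without peptide and 100% = 100 nM NTR1 peptide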
MC4R antag cAMP: human MC4R antagonism in cAMP assay | inhibition, % at 6.5 µM | 360,000 compounds, 0.48% hits | MC4R-expressing cells, MTII-stimulated cAMP, LANCE TR-FRET | P32245;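 active = inhibition above its plate's cutoff, the mean of tested wells on that plate plus 3 SD, cut at about 29% in these data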;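 note: 0% = Melanotan II alone and 100% = Melanotan II plus saturating MCL0020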
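Material: U2OS-MC4R stable cell line | Reagent: Melanotan II challenge after compound preincubation | Doses: One concentration, 6.5 µM nominal | Incubation: 30-min compound preincubation, 1-h Melanotan II challenge, 1-h detection, room temperature | Signal: TR-FRET cAMP assay | Replicates: One well per compound, no replicates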
MC4R ag barr: activates human MC4R beta-arrestin recruitment; P32245; U2OS MC4R beta-arrestin complementation, luminescence; percent of melanotan II response, DMSO zero; activation, % at 8.9 µM; 360,000 compounds, 0.98% hits;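 active = activation above a per-plate cutoff, the mean activation of sample wells on that plate plus 3 SD, cut at about 8% in these data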
TLR9-MyD88 inh: blocks human TLR9 binding to MyD88; inhibition, % at 4.98 µM; 340,000 compounds, 0.21% hits; AID 504734; CHO BLA complementation TLR9-MyD88, CCF4 FRET ratio; Q9NR96+Q99836;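 active = inhibition above the mean over all tested compounds plus 3 SD, cut at about 21% in these data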;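 note: 0% = DMSO only wells and 100% = clavulanate BLA inhibitor control wells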
Target sequence (Q99836 whole entry, looked up): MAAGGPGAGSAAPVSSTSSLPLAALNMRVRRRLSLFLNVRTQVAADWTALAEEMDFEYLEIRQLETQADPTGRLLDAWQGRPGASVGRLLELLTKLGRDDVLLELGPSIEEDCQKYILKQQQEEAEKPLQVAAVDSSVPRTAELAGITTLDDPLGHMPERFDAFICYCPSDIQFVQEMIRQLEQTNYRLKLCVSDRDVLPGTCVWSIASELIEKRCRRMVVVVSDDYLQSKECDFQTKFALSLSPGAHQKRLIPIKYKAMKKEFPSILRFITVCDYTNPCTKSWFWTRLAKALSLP
Target sequence (Q9NR96 whole entry, looked up): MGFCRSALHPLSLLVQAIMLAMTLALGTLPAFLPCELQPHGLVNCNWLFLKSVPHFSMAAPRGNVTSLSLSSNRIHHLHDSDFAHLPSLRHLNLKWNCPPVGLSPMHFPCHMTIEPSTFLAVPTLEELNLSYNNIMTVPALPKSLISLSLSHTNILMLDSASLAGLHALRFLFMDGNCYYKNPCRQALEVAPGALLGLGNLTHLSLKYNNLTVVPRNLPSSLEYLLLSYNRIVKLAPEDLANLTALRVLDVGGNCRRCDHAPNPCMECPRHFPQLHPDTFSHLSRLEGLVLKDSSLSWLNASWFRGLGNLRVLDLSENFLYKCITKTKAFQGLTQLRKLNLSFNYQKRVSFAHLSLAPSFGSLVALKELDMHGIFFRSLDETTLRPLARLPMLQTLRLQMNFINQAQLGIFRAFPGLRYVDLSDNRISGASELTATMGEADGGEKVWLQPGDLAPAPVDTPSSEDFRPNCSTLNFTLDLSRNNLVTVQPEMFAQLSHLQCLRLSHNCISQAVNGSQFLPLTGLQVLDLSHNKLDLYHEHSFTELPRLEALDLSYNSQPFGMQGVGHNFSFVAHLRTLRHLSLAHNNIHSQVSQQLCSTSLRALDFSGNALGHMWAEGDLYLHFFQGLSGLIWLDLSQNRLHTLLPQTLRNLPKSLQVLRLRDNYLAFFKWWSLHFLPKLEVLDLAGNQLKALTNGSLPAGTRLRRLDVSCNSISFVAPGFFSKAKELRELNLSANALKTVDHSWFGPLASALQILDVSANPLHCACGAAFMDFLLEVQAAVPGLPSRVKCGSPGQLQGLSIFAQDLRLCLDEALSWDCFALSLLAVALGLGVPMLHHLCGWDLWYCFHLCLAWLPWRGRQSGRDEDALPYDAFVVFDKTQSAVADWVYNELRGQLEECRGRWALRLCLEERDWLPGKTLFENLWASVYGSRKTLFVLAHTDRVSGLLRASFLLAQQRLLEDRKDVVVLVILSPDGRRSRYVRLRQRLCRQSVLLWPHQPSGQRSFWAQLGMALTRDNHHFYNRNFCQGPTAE
MC4R barr ag: human MC4R beta-arrestin agonism confirmation; shares compounds with MC4R ag barr; U2OS MC4R beta-arrestin recruitment, luminescence; scaled DMSO 0%, Melanotan II 100%; activation, % at 8.9 µM; 2,400 compounds, 31% hits; AID 602192;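 active = mean activation across replicates above the hit cutoff set in the earlier primary screen, cut at about 8% in these data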
MOR DOR agonist: counter-screen for MC4R agonists: agonists of mu-delta opioid heterodimer. shares compounds with MC4R ag barr. U2OS PathHunter beta-arrestin, beta-gal luminescence; percent of deltorphin B response, DMSO zero. activation, % at 9.2 µM. 2,400 compounds, 5.8% hits. AID 602194;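 active = mean activation across replicates exceeds the hit threshold derived in the earlier primary screen, cut at about 18% in these data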;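 note: 100% = deltorphin B at 0.9 µM final and 0% = DMSO alone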
* = called active by the depositor; nt = not tested or not shown. The list is not random: actives were taken first. Their share in the collection is about 1.9%.

SMILES	TLR4 MyD88 comp	NOD2 RIPK2 PPI	NTR1 agonist	MC4R antag cAMP	MC4R ag barr	TLR9-MyD88 inh	MC4R barr ag	MOR DOR agonist
COC(=O)c1cccc(NC(=O)CSc2nnc(COc3ccccc3)n2C)c1	-2	-3	-1	3	0	0	nt	nt
CCC(C)(C)c1ccc(OCCCC[n+]2cccc(C)c2C)c(C(C)(C)CC)c1	nt	-5	12	3	23*	0	22*	15
CCNC(=O)N(C)c1c(CC)nc2ccc(C(=O)N3CCN(C(C)=O)CC3)cn12	nt	-2	nt	10	-2	nt	nt	nt
Cc1ccc(S(=O)(=O)Nc2ccc(Nc3ccccc3)cc2)cc1	nt	10	10	9	9.7*	15	1	9
CS(=O)(=O)N1CCC(C(=O)Nc2cccc(C(F)(F)F)c2)CC1	18	-2	0	-5	-2	4	nt	nt
Nc1c(C(=O)Nc2ccccc2Cl)nnn1-c1ccc2c(c1)OCCO2	nt	-5	6	9	16*	-5	2	4
CC1CCN(C(=O)c2ccc(CNS(=O)(=O)c3ccc(C(C)(C)C)cc3)cc2)CC1	nt	4	9	5	2	-7	nt	nt
Cc1cc(OC(C)C(=O)NCc2ccccn2)c2c(C)c(Cc3ccccc3)c(=O)oc2c1 (stereo not drawn)	nt	-102	7	11	11*	-4	1	2
CC(C)n1c(=O)c2ccccc2n1Cc1cn(C2CCCC2)nn1	nt	0	nt	nt	nt	nt	nt	nt
Cc1cc(NC(=O)COC(=O)c2oc3c(ccc4ccccc43)c2C)no1	-3	-11	2	17	18*	0	6	6
Cc1c(C(=O)Nc2nccs2)oc2c(Cl)cccc12	nt	-1	6	-9	22*	2	1	6
COC(=O)CC1COc2ccccc2N1S(=O)(=O)c1ccc(Br)cc1 (stereo not drawn)	nt	3	1	6	-2	4	nt	nt
CCOc1cccc2sc(N(CCN(C)C)C(=O)/C=C/c3cccs3)nc12	nt	0	1	-2	15*	-8	3	9
CCOC(=O)C1=C(N)c2ccccc2CC1C(C)C (stereo not drawn)	-16	-12	3	2	11*	12	3	8
CC(Sc1nnc(-c2ccc(Cl)cc2)n1N)C(=O)NCC1CCCO1 (stereo not drawn)	nt	-8	0	9	-2	5	nt	nt
O=CNc1cc(-c2cccc(F)c2)cn2c(-c3ccc(F)cc3)cnc12	nt	-8	nt	17	12*	nt	16*	4
Cc1ccccc1NC(=O)Cc1nc(COC(=O)c2cc(Br)ccc2O)cs1	nt	-8	2	0	16*	-7	2	6
COc1ccc(/C(C)=N/OCC(=O)N=Nc2c(O)[nH]c3ccccc23)cc1	-4	-8	8	8	14*	-1	11*	3
Cc1cc(NC(=O)COC(=O)c2cc([N+](=O)[O-])ccc2N2CCOCC2)ccc1Br	nt	1	5	-3	-3	-15	nt	nt
O=C(Nc1ccc(N2CCN(c3ccc(O)cc3)CC2)cc1)Oc1ccccc1	-11	-4	0	-7	26*	-13	-3	3
O=C(COc1ccccc1F)NNC(=O)c1cccc(-n2cccc2)c1	nt	-6	0	-2	-1	0	nt	nt
COc1ccc2nc(NC(=O)c3ccc(F)cc3)sc2c1	nt	-11	1	0	13*	9	-1	4
CN(c1ccccc1)S(=O)(=O)c1cccc(C(=O)OCC(=O)NCc2ccccc2)c1	nt	-4	5	14	1	-14	nt	nt
Nc1nc2ncccc2cc1C(=O)NC1CCCCC1	nt	-5	nt	nt	nt	nt	nt	nt
Cc1ccc(C)c(C(=O)OCC(=O)NC(=O)NCc2ccccc2)c1	nt	1	nt	20	13*	-8	7	11
SMILES	TLR4 MyD88 comp	NOD2 RIPK2 PPI	NTR1 agonist	MC4R antag cAMP	MC4R ag barr	TLR9-MyD88 inh	MC4R barr ag	MOR DOR agonist
Cc1c(C(=O)NC2CCCc3ccccc32)oc2ccc(S(=O)(=O)N3CCCC3)cc12 (stereo not drawn)	0	4	5	17	14*	-5	4	4
O=C(CN1c2cccc3cccc(c23)S1(=O)=O)NCc1ccc(Cl)cc1	nt	-3	2	5	0	8	nt	nt
CCOC(=O)c1ccccc1Nc1cn(C(C)=O)c2ccccc12	2	7	6	-21	2	0	nt	nt
O=C(O)c1ccc(N2CCCCCC2)c(N2C(=O)c3ccccc3C2=O)c1	-16	2	0	7	-1	-1	nt	nt
O=C(NCc1ccccc1Cl)[C@H]1CCCN1C(=O)[C@H]1CCCN1C(=O)c1cccs1	nt	-4	nt	nt	nt	nt	nt	nt
O=C(O)CCC(=O)Nc1ccc(-c2csc(Nc3cccc4ccccc34)n2)cc1	nt	0	0	4	-1	3	nt	nt
CC(=O)Nc1cccc(-c2cc(NC(C)=O)c3ncc(-c4ccc(F)cc4)n3c2)c1	nt	1	nt	5	17*	nt	11*	1
NC[C@H](Cc1ccccc1)NCCCCC1CCCCC1	nt	0	3	6	2	8	nt	nt
Cc1cccc(S(=O)(=O)Nc2ccc(-c3nc4ccc(C)cc4s3)cc2)c1	5	11	5	0	16*	-2	0	2
CCOc1ccc2nc(NC(=O)CS(=O)(=O)c3ccccc3)sc2c1	-4	-2	-1	1	0	1	nt	nt
Cn1c(=O)c(C(=O)NNC(=O)c2cccc(Cl)c2)c(O)c2ccccc21	nt	-8	5	7	9.8*	9	2	6
CCOc1ccc(-n2cnnn2)cc1S(=O)(=O)NCc1ccccc1	-7	0	0	-3	16*	-15	-1	2
CC(=O)Nc1cc(-c2ccccc2N(C)C)cn2c(-c3ccccc3)cnc12	nt	-6	nt	6	18*	nt	32*	3
CCCCCCCCC[n+]1cccc2c3ccccc3ccc21	22	4	9	-12	13*	3	8.4*	7

High-throughput results deposited in PubChem BioAssay by several laboratories.
